Laboratory results reported in article PMC10466730 (Cancer cell, 2023).
Like-named read-outs stand apart in the source and are kept apart here.

Columns and labels:
MOLM-13 cells [1] = test: Efficacy in NSG mice transplanted with MOLM-13 cells; assay type: in vivo; details: for survival: vs DMSO
IKZF2 = IKZF2 (Homo sapiens, UniProt Q96SW2+Q9UKS7); test: Western blot of IKZF2 in MOLM-13 cells; assay type: cell-based; details: MOLM-13, 24 h
Method in brief: (§1)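 MOLM-13 cells (1 × 10⁶) were treated 24 h with test compound diluted from DMSO stocks. Cells were pelleted, washed with PBS, lysed in Laemmli buffer by vortexing for 10 min, and boiled at 95 °C for 5 min. Lysates were resolved on 4–15% gradient SDS-PAGE, transferred to PVDF and immunoblotted with target-specific antibodies.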

CK1α = CK1α (Homo sapiens, UniProt P48729+Q96SW2); test: Western blot of CK1α in MOLM-13 cells; assay type: cell-based; details: for CK1α degradation (Western blot): MOLM-13
Sequence of CK1α (P48729 whole entry): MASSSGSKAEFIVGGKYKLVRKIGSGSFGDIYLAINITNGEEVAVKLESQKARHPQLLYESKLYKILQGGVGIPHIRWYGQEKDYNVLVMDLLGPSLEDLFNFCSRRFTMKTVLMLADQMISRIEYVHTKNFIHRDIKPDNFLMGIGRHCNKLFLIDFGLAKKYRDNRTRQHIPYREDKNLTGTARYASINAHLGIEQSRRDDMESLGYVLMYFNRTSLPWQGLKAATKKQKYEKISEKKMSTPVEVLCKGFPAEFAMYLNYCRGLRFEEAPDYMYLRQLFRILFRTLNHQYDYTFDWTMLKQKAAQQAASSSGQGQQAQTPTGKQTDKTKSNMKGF
Sequence of CK1α (Q96SW2 whole entry): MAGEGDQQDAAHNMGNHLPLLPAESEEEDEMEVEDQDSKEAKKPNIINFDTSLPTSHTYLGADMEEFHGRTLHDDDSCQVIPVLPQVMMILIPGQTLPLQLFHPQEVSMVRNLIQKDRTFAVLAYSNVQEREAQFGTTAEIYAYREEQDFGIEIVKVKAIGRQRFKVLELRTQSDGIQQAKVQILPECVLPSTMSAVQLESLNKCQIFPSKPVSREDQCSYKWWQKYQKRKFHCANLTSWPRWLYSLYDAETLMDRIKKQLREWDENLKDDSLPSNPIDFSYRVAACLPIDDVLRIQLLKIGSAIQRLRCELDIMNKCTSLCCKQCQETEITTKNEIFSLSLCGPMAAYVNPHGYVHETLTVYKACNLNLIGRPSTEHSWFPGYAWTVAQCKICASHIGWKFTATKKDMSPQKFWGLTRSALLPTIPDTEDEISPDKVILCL
Sequence of CK1α (Q16531 whole entry partner): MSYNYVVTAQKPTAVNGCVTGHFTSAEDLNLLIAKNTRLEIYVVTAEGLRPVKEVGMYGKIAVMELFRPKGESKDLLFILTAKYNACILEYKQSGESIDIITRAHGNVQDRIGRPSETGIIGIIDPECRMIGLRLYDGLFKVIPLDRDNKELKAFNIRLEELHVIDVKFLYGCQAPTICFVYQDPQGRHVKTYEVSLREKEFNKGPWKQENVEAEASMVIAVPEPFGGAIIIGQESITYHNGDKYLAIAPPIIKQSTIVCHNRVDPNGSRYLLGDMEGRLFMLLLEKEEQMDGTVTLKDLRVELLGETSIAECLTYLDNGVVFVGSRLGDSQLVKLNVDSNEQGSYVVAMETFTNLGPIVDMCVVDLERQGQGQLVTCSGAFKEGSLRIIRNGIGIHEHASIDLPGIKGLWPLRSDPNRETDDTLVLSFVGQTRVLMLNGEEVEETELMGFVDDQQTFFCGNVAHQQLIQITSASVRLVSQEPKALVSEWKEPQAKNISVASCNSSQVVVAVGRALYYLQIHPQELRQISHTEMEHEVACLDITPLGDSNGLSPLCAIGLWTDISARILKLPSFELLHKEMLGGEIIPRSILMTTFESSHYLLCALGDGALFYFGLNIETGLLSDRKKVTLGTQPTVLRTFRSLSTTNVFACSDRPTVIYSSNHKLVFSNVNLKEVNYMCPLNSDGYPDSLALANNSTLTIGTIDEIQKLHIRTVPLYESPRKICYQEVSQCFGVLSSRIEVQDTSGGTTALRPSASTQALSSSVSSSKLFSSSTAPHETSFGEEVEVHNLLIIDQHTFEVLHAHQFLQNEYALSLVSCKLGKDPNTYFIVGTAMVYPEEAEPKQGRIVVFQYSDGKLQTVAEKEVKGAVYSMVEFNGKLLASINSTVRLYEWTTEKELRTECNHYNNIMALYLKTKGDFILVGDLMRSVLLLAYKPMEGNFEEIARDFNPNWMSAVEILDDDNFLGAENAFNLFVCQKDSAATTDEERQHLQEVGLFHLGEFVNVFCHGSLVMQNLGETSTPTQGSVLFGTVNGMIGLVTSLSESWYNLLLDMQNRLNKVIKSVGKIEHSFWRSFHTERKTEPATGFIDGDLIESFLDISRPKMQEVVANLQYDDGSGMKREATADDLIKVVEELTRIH
Method in brief: as §1

MOLM-13 cells [2] = test: Viability assay in MOLM-13 cells; assay type: cell-based, human; details: MOLM-13, 72 h; for IC50: Homo sapiens; for cellular growth inhibition: unlike lenalidomide, Figure 1E
Method in brief: (§2)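 Human AML cell lines were plated at 10,000 cells per well with increasing test compound up to 100 μM for 72 h at 37 °C, 5% CO₂. CellTiter-Glo was added 1:1 for 15 min at room temperature and luminescence was read; MTT was used as an alternative read-out. Percent viability was fitted by non-linear regression to give IC50. Three independent experiments, triplicates.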

AML PDX#2 = test: Efficacy in NSG mice transplanted with AML PDX; assay type: in vivo, mouse
Pharmacokinetics in mice = assay type: in vivo, mouse; details: plasma, ip
Method in brief: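 Single intraperitoneal doses in DMSO: one test compound at 5 or 50 mg/kg in male CD1 mice, another at 223 mg/kg in female Crbn^I391V mice. Plasma was collected at set times and compound levels were measured by HPLC.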

Solubility in DMSO = assay type: physicochemical
MLL-AF9 Crbn^I391V cells [3] = test: Efficacy in BL6 mice transplanted with MLL-AF9 Crbn^I391V cells; assay type: in vivo
[4] = Toxicity in the hematopoietic system of Crbn^I391V mice; assay type: in vivo, mouse; details: four rounds of 223 mg/kg, weekly
Method in brief: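 Female Crbn^I391V mice aged 8–12 weeks received DMSO or 223 mg/kg test compound once weekly for four rounds. They were sacrificed 4 weeks later. Blood was analysed on a hematology analyser, and stem/progenitor compartments were assessed by flow cytometry.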

MLL-AF9 Crbn^I391V cells [5] = test: Pharmacodynamics in BL6 mice transplanted with MLL-AF9 Crbn^I391V cells; assay type: in vivo, mouse
MLL-AF9 Crbn^I391V cells [6] = test: Efficacy in Crbn^I391V mice transplanted with MLL-AF9 Crbn^I391V cells; assay type: in vivo, mouse; details: 223 mg/kg weekly, non-irradiated Crbn^I391V mice
IKZF1(zinc finger 2)-GFP = IKZF1(zinc finger 2)-GFP (Homo sapiens, UniProt Q13422); test: Flow cytometry degradation assay, HEK293T IKZF1; assay type: cell-based; details: HEK293T IKZF1(zinc finger 2)-GFP
[7] = molecular target: IKZF2(zinc finger 2)-GFP fusion protein (Homo sapiens, UniProt Q96SW2+Q9UKS7); test: Flow cytometry degradation assay, HEK293T IKZF2; assay type: cell-based; details: HEK293T IKZF2(zinc finger 2)-GFP, 24 h
AML PDX cells = test: Viability assay in AML PDX cells; assay type: cell-based, human; details: read-out: IC50 (viability); two AML PDX samples, 2 days, Figure 5D
Method in brief: (§3)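 AML PDX cells or normal human bone marrow cells were plated at 10,000 cells per well with increasing test compound concentrations and cultured for 2 days at 37 °C, 5% CO₂. Viability was read by CellTiter-Glo luminescence or MTT absorbance, normalized to percent viability, and fitted by non-linear regression.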

[8] = tested on: LSK cells from Crbn^I391V mice; test: Colony assay of Crbn^I391V LSK cells; assay type: cell-based, mouse; details: 10 nM, M3434 methylcellulose
Method in brief: (§4)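 Murine cells were plated on MethoCult M3434 methylcellulose with test compound: 500 sorted LSK cells from Crbn^I391V mice, or 1000 bone marrow cells from MLL-AF9 Crbn^I391V leukemic mice. Colonies were counted after 5 days and normalized. Cells came from n=3 mice. Mean ± SEM of biological replicates from two experiments.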

[9] = molecular target: His-CULT and streptactin-CK1α (Homo sapiens, UniProt P48729+Q96SW2); test: AlphaScreen ternary complex between CRBN and CK1α; assay type: binding; details: compared with lenalidomide
Sequence of His-CULT and streptactin-CK1α (Q96SW2 318-426 limits assumed): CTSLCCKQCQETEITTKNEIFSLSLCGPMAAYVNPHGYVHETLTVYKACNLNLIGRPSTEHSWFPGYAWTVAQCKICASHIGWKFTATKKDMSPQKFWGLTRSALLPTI
Sequence of His-CULT and streptactin-CK1α (P48729 whole entry): as the sequence (P48729 whole entry) above
Method in brief: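 CK1α–CRBN ternary complex by AlphaScreen in 1× AlphaScreen buffer (3× stock: 150 mM HEPES pH 7.4, 450 mM NaCl, 0.3% BSA, 0.03% Tween 20). Streptactin-CK1α (600 nM solution) and CULT (500 nM solution) were mixed with a 2-fold serial dilution of test compound in 3% DMSO/buffer, in triplicate, for 1 h at 25 °C. Streptactin acceptor and nickel chelate donor beads were then added for 1 h at 25 °C in the dark before reading.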

[10] = tested on: healthy bone marrow cells; test: Viability assay in healthy bone marrow cells; assay type: cell-based; details: Homo sapiens, Bone marrow cell, 48 h, read-out: IC50 (viability)
Method in brief: as §3

panel of AML cell lines = test: Viability assay in a panel of AML cell lines; assay type: cell-based, human; details: AML cell lines with various oncogenic mutations, 72 h
Method in brief: as §2

CRBN = CRBN (Homo sapiens, UniProt Q96SW2); test: HTR-FRET Cereblon binding assay
Sequence of CRBN (Q96SW2 whole entry): as the sequence (Q96SW2 whole entry) above

IKZF4 = IKZF4 (Homo sapiens, UniProt Q9H2S9); test: Western blot of IKZF4 in MOLM-13 cells; assay type: cell-based; details: MOLM-13, 24 h
Method in brief: as §1

GSPT1 = GSPT1 (Homo sapiens, UniProt P15170+Q96SW2); test: Western blot of endogenous GSPT1; assay type: cell-based; details: degradation at micromolar concentrations, Figure S2D
[11] = tested on: MOLM-13 and MOLM-14 cells; test: Combination viability assay with other AML drugs; assay type: cell-based, human; details: 72 h
Method in brief: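 MOLM-13 cells were co-treated with test compound plus midostaurin or cytarabine for 72 h. Viability was read by CellTiter-Glo luminescence. A representative of three independent experiments is shown, mean ± SEM of triplicates.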

CK1α-GFP fusion protein = CK1α-GFP fusion protein (Homo sapiens, UniProt P48729+Q96SW2); test: Flow cytometry degradation assay, HEK293T CK1α-GFP; assay type: cell-based; details: 5 h
[12] = tested on: MLL-AF9 Crbn^I391V leukemic cells; test: Colony assay of MLL-AF9 Crbn^I391V leukemic cells; assay type: cell-based, mouse; details: 10 nM, M3434 methylcellulose
Method in brief: as §4

[13] = tested on: MLL-AF9 leukemic bone marrow Crbn^I391V cells; test: Viability assay in MLL-AF9 leukemic bone marrow Crbn^I391V cells; assay type: cell-based; details: Mus musculus, MLL-AF9, 72 h, read-out: IC50 (proliferation)
MOLM-13 cells [14] = test: Flow cytometry for apoptosis and differentiation in MOLM-13 cells; assay type: cell-based, human; details: MOLM-13, 10 nM and 100 nM, 2 days
Method in brief: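 MOLM-13 cells were treated 48 h. For differentiation, cells were stained 20 min in the dark in 2% FBS RPMI for CD13-FITC/CD33-APC or CD14-FITC/CD11b-APC. Mean ± SEM of three experiments; Student's t test.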

IKZF3 = IKZF3 (Homo sapiens, UniProt Q9UKT9); test: Western blot of IKZF3 in MOLM-13 cells; assay type: cell-based; details: MOLM-13, 24 h
Method in brief: as §1

[15] = tested on: primary AML patient samples; test: Colony assay of primary AML patient samples; assay type: cell-based, human; details: 10 nM, n = 8, compared to healthy adult bone marrow or cord blood cells
Method in brief: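 Primary AML patient cells, normal bone marrow or cord blood CD34+ HSPCs were plated at 5000 cells on methylcellulose with test compound. Colonies were counted after 7 days and normalized to control. Mean ± SEM of samples from more than three experiments.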

MOLM-13 cells [16] = test: Quantitative global proteomics in MOLM-13 cells; assay type: cell-based, human; details: 50 nM, 2 h
GSPT1-GFP = GSPT1-GFP (Homo sapiens, UniProt P15170+Q96SW2); test: Flow cytometry degradation assay, HEK293T GSPT1-GFP; assay type: cell-based
IKZF1 = IKZF1 (Homo sapiens, UniProt Q13422); test: Western blot of IKZF1 in MOLM-13 cells; assay type: cell-based; details: MOLM-13, 24 h
Method in brief: as §1

MLL-AF9 Crbn^I391V cells [17] = test: Flow cytometry for apoptosis and differentiation in MLL-AF9 Crbn^I391V cells; assay type: cell-based, mouse; details: 10 nM, 24 h post treatment, dependent on humanized CRBN
[18] = tested on: normal bone marrow Crbn^I391V cells; test: Viability assay in normal bone marrow Crbn^I391V cells; assay type: cell-based; details: Mus musculus, 72 h, read-out: IC50 (proliferation)
[19] = read-out: IC50 (cell viability)

Sequence of IKZF2 (Q9UKS7 whole entry): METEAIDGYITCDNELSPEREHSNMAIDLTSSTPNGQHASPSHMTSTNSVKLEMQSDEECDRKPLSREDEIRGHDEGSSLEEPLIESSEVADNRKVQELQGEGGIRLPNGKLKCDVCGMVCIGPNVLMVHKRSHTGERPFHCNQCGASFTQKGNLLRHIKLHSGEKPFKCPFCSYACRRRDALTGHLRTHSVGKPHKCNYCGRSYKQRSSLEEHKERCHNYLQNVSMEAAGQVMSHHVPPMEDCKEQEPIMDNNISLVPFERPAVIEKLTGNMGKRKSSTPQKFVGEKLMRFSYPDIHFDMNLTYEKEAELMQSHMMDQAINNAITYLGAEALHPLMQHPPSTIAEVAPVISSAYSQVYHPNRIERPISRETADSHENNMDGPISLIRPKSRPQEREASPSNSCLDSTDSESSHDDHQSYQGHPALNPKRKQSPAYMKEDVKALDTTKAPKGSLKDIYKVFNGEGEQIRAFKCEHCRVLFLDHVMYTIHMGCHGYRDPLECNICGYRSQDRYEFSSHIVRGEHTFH
Sequence of IKZF2 (Q96SW2 whole entry): as the sequence (Q96SW2 whole entry) above
Sequence of IKZF2 (Q16531 whole entry partner): as the sequence (Q16531 whole entry partner) above

For `COc1cccc2c1OCC(C(=O)Nc1ccc3c(c1)CN(C1CCC(=O)NC1=O)C3=O)=C2` (stereo not shown) [DEG-77, N-(2-(2,6-dioxopiperidin-3-yl)-1-oxoisoindolin-5-yl)-8-methoxy-2H-chromene-3-carboxamide], the survival (MOLM-13 cells [1]; 223 mg/kg weekly) was “increased survival”, the “IKZF2 degradation (Western blot)” value (IKZF2) was “maintained comparable activity” and the “CK1α degradation (Western blot)” value (CK1α) was “maintained comparable activity”. For the same compound, the IC50 (MOLM-13 cells [2]; [19]) was 4 nM, the survival (AML PDX#2; 223 mg/kg weekly from 4 weeks post-transplant) was “significant extension of survival” and the “engraftment of PDX cells in the bone marrow” value (AML PDX#2; after a single injection, >85% prior to treatment) was “around 40%”. The half-life (Pharmacokinetics in mice; female, Crbn^I391V, mouse, 223 mg/kg) was 16.9 h, the “increase in solubility in DMSO compared to DEG-35” value (Solubility in DMSO) was 10 fold and the body weight (MLL-AF9 Crbn^I391V cells [3]; 223 mg/kg weekly) was “without loss of total body weight”. The survival (MLL-AF9 Crbn^I391V cells [3]; 223 mg/kg weekly, vehicle 35 days) was 66 days, the “leukemia progression in secondary transplant” value (MLL-AF9 Crbn^I391V cells [3]; cells from mice treated in the primary transplant) was “pronounced delay in leukemia progression” and the WBC counts [4] was “modest reduction of WBC counts”. The “platelets and RBC counts” value [4] was “remained unchanged”, the “stem cell compartment frequency” value [4] was “reduced HSC and MPP1 frequency” and the “degradation of IKZF2, CK1α, GSPT1 in bone marrow and splenic leukemic cells” value (MLL-AF9 Crbn^I391V cells [5]; one injection 223 mg/kg, 24, 48 and 72 h) was “degradation of IKZF2 and CK1α but not GSPT1”. The survival (MLL-AF9 Crbn^I391V cells [6]) was “significant increase in survival”.

For `O=C1CCC(N2Cc3cc(NC(=O)c4ccc5ccccc5c4)ccc3C2=O)C(=O)N1` (stereo not shown) [DEG-9, N-(2-(2,6-dioxopiperidin-3-yl)-1-oxoisoindolin-5-yl)-2-naphthamide], the “IKZF2 degradation (Western blot)” value (IKZF2) was “dose-dependent degradation” and the cellular growth inhibition (MOLM-13 cells [2]) was “inhibited cellular growth”.

For `COc1ccc2cc(C(=O)Nc3ccc4c(c3)CN(C3CCC(=O)NC3=O)C4=O)ccc2c1` (stereo not shown) [DEG-35, N-(2-(2,6-dioxopiperidin-3-yl)-1-oxoisoindolin-5-yl)-6-methoxy-2-naphthamide], the body weight (MOLM-13 cells [1]; 50 mg/kg) was “without overt weight loss”, the “disease burden (spleen and liver weights)” value (MOLM-13 cells [1]; 50 mg/kg) was “decreased spleen and liver weights” and the survival (MOLM-13 cells [1]; 50 mg/kg) was “significantly prolonged survival”. The “DCmax IKZF1-GFP” value (IKZF1(zinc finger 2)-GFP) was 12%, the “DCmax IKZF2” value [7] was 92% and the “IKZF2 degradation (Western blot)” value (IKZF2) was “efficiently degraded IKZF2”. The IC50 (AML PDX cells) was 5.2 nM, the “CK1α degradation (Western blot)” value (CK1α) was “efficiently degraded CK1α” and the “concentrations depleting CK1α (as low as)” value (CK1α; MOLM-13, 24 h, Western blot) was 1 to 10 nM. For the same compound, the LSK derived colonies [8] was “not affected”, the “ternary complex between CRBN and CK1α” value [9] was “significantly stronger ternary complex” and the IC50 [10] was 15.7 nM. The “IC50 values (growth)” value (panel of AML cell lines) was “single digit nM to low μM”, the Kd (CRBN) was 473 nM and the “activity against IKZF4 (Western blot)” value (IKZF4) was “limited activity”. The IC50 (MOLM-13 cells [2]; [19]) was 5 nM, the IC50 (MOLM-13 cells [2]; read-out: IC50 (viability)) was 5.7 nM and the cellular growth inhibition (MOLM-13 cells [2]) was “inhibited cellular growth”. The survival (AML PDX#2; AML PDX#2, DEG-35 vs DMSO) was “significant prolonged survival”, the half-life (Pharmacokinetics in mice; male, CD1, mouse) was 2.5 h and the “endogenous GSPT1 degradation (Western blot)” value (GSPT1) was “limited degradation at nanomolar concentrations”. For the same compound, the “sensitivity to DEG-35 on co-treatment with cytarabine” value [11] was “more sensitive”, the “sensitivity to DEG-35 on co-treatment with midostaurin” value [11] was “more sensitive” and the “DCmax CK1α” value (CK1α-GFP fusion protein) was 84%. The reduction of colonies [12] was “half”, the IC50 [13] was 9.2 nM and the “apoptosis induction and myeloid differentiation” value (MOLM-13 cells [14]) was “significant dose-dependent apoptosis induction and myeloid differentiation”. For the same compound, the “activity against IKZF3 (Western blot)” value (IKZF3) was “limited activity”, the colony formation [15] was “reduced colony formation” and the “CK1α rank in global proteomics” value (MOLM-13 cells [16]) was “most significantly downregulated protein”. For the same compound, the body weight (MLL-AF9 Crbn^I391V cells [3]; 50 mg/kg) was “without overt weight loss”, the leukemia progression (MLL-AF9 Crbn^I391V cells [3]; 50 mg/kg, vs DMSO) was “delayed leukemia progression” and the “DCmax GSPT1-GFP” value (GSPT1-GFP) was 24%. For the same compound, the “degradation of CK1α and IKZF2 in leukemic cells from bone marrow and spleen” value (MLL-AF9 Crbn^I391V cells [5]; single dose 50 mg/kg, 24 h and 72 h) was “efficient degradation of CK1α and IKZF2”, the “activity against IKZF1 (Western blot)” value (IKZF1) was “limited activity” and the “apoptosis and myeloid differentiation” value (MLL-AF9 Crbn^I391V cells [17]) was “resulted in apoptosis and myeloid differentiation at nanomolar concentrations”. For the same compound, the IC50 [18] was 100 nM.
